Source: PubChem (several laboratories)
Shown are actives, neighbours in structure and some others; about 3.7% of the full set was active somewhere.
EBI2 block: blocks human EBI2 receptor beta-arrestin signaling; P32249; EBI2 beta-arrestin recruitment, luminescence, 7a,25-OHC stimulated; inhibition, % at 5 µM; 0.81% of 360,000 active; AID 651636; in the data active means inhibition above about 38%;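 further: enzyme fragment complementation signal reports receptor beta-arrestin coupling in cells; 0% = agonist plus DMSO wells and 100% = wells without agonist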
Target sequence (P32249 whole entry, looked up, the tested form may be a part): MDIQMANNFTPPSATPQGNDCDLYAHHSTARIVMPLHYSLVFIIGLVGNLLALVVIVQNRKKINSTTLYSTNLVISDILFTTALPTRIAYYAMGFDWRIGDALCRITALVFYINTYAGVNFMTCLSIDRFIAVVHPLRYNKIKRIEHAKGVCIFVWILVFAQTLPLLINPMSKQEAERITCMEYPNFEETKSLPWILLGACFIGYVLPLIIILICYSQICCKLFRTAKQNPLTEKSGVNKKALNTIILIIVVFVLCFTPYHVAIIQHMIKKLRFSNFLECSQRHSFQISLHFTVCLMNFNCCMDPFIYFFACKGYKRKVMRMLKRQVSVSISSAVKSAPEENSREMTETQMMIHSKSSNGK
Myeloid diff MLP: myeloid differentiation induction | AID 624256 | calls only at 10 µM | 1% of 360,000 active | ER-HoxA9 myeloid progenitors, lysozyme-GFP differentiation, flow cytometry;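 active means normalized GFP-positive differentiation at or above the plate's own cutoff, the solvent-only control mean plus 3 SD; inconclusive means no clear call, values can overlap the other calls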;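 further: cells exposed to compound for four days before flow analysis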
MC4R ag barr: human MC4R agonism via beta-arrestin | U2OS MC4R beta-arrestin complementation, luminescence; percent of melanotan II response, DMSO zero | activation, % at 8.9 µM | 0.98% of 360,000 active | AID 540308;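 active means activation above a per-plate cutoff, the mean activation of sample wells on that plate plus 3 SD, cut at about 8% in these data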
Target sequence (P32245 whole entry, looked up): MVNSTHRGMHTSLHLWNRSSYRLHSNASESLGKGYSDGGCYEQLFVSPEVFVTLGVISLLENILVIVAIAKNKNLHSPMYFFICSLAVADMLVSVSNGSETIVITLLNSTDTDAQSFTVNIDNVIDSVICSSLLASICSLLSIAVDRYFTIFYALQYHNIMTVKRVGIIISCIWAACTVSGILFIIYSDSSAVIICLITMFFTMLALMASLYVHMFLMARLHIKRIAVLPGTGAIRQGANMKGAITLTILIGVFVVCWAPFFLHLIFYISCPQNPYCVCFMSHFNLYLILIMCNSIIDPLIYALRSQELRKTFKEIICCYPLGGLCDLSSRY
MC4R antag cAMP: blocks human MC4R cAMP signaling. 0.48% of 360,000 active. P32245. MC4R-expressing cells, MTII-stimulated cAMP, LANCE TR-FRET. inhibition, % at 6.5 µM. AID 540295;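 active means inhibition above its plate's cutoff, the mean of tested wells on that plate plus 3 SD, cut at about 29% in these data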;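 further: 0% = Melanotan II alone and 100% = Melanotan II plus saturating MCL0020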
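Assay system: U2OS cells stably expressing human melanocortin 4 receptor (MC4R) / Dosing: 6.5 µM / Timing: compound 30 min, challenge 1 h, detection 1 h / Measured by: Eu-cAMP/anti-cAMP TR-FRET, emission 671 nm / Replicates: singlicate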
Granule exo inh: blocks lytic granule exocytosis. TALL-104 LAMP-1 surface exposure, flow cytometry; cells stimulated with thapsigargin and PMA. inhibition, % at 10 µM. 0.66% of 360,000 active. AID 651702;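 active means inhibition above about 55%, limit read from the data; inconclusive means no clear call, values can overlap the other calls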
EBI2 antag conf: confirmation of human EBI2 receptor antagonists; 29% of 2,400 active; inhibition, % at 5 µM; shares compounds with EBI2 block; EBI2 beta-arrestin luminescence, 7a,25-OHC antagonism;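 active means inhibition of at least 50%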
EBI2 ag: counter-screen for EBI2 antagonists: EBI2 agonist activity | activation, % at 5 µM | shares compounds with EBI2 block | EBI2-expressing cells, agonist mode, luminescence, 60 min; 0% vehicle, 100% 7α,25-dihydroxycholesterol control | 2,400 tested, under 10 active;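 active means activation of at least 50%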
bGal counter: inhibits E. coli beta-galactosidase, counter-screen for EBI2 antagonists | shares compounds with EBI2 block | purified beta-galactosidase, luminescent Galacton Star, 15 min | inhibition, % at 5 µM | 1% of 2,400 active;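 active means replicate-average signal at least 3 plate SD below neutral wells, shown as high inhibition, flagging enzyme-inhibiting false positives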;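 further: 0% = DMSO wells with enzyme and 100% = wells lacking enzyme; higher means stronger loss of beta-gal luminescence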
* = called active by the depositor; i = inactive; ? = inconclusive; . = not tested or not shown.

SMILES | EBI2 block | Myeloid diff MLP | MC4R ag barr | MC4R antag cAMP | Granule exo inh | EBI2 antag conf | EBI2 ag | bGal counter
CC(C)CN(C(=O)COc1ccc(C(C)(C)C)cc1)C1CCS(=O)(=O)C1 (stereo not given) | 0 | i | 0 | 9 | -6 | . | . | .
CSC1=NC2(C[C@H]2c2ccccc2)C(=O)N1C (stereo not given in full) | -6 | i | 0 | 19 | 12 | . | . | .
O=C(O/N=C\c1ccc(N2CCCCC2)c([N+](=O)[O-])c1)c1ccc(Cl)cc1Cl | 51* | i | -2 | 1 | 1 | 13 | 1 | 7
O=C(Nc1cccc([N+](=O)[O-])c1)N1CCCc2ccccc21 | 1 | i | -4 | 1 | -3 | . | . | .
Cc1cnc(C(=O)Oc2ccc(-c3ccccc3)cc2)cn1 | 2 | i | 0 | -1 | 0 | . | . | .
C[C@H](CO)N1C[C@H](C)[C@@H](CN(C)S(=O)(=O)c2ccccc2)Oc2ccc(NC(=O)NC3CCCCC3)cc2C1=O | -2 | i | -2 | -7 | 0 | . | . | .
O=C(COc1ccccc1)NCC(=O)N/N=C/c1ccc(Br)cc1 | 38* | i | -2 | 14 | -4 | 14 | -1 | -13
Cc1ccc(OCC(=O)N2CCN(C(=O)c3cccs3)CC2)cc1 | 60* | i | -3 | 7 | 1 | 41 | 1 | -3
Cc1ccc2nc(SCC(=O)Nc3ccc(C(N)=O)cc3)[nH]c2c1 | 4 | i | 4 | 4 | 1 | . | . | .
Cc1c(C(=O)Oc2cccc3ccccc23)cnn1-c1ccccc1 | 31* | . | 1 | -1 | 8 | 4 | 0 | 2
Cc1ccc(CNC(=O)c2ccc(S(=O)(=O)N3CCCC3)cc2)cc1 | 34 | i | -1 | 23 | 2 | . | . | .
O=C(COc1ccc2ccccc2c1)N1CCN(C(=O)c2ccco2)CC1 | 73* | i | 1 | -1 | -2 | 50 | -1 | -6
CC(C)(C)c1ccc(C(=S)N2CCN(c3ccccc3)CC2)cc1 | 58* | i | 9.0* | 10 | 3 | 46 | -2 | -11
Cc1cc2oc(=O)cc(CN(Cc3ccccc3)Cc3ccccc3)c2cc1Cl | 52* | i | . | . | 7 | 51* | 0 | -4
CN(C(=O)c1cccc(Nc2ccc(-c3ccc4c(c3)OCCO4)nn2)c1)C1CCCCC1 | 42* | i | -1 | 6 | -3 | 26 | 2 | 12
Cc1ccc(Nc2nnc(SC(C)C(=O)NCC3CCCO3)s2)cc1C (stereo not given) | 46* | i | -5 | -4 | 0 | 24 | -1 | -15
COc1ccc2c(C)c(C(=O)N3CCN(Cc4ccccc4)CC3)oc2c1 | 45* | i | -1 | -1 | 20 | 15 | 0 | 7
COc1ccccc1N1CCN(C(=O)c2cc(-c3ccccc3)on2)CC1 | 63* | i | -2 | -2 | 2 | 54* | 0 | 5
O[C@@H]1CN(Cc2cccs2)[C@@H](c2ccc(Cl)cc2)C[C@H]1n1cc(-c2ccc(F)cc2)nn1 | 16 | i | 2 | 8 | -2 | . | . | .
Cc1ccc(OCC(=O)N2CCN(C(=O)c3ccco3)CC2)cc1 | 52* | i | -1 | 14 | 14 | 23 | 3 | 7
Cc1ccc(Cn2cc(CN3CC(N4CCCCC4)CS3(=O)=O)nn2)cc1 (stereo not given) | 2 | i | . | . | 13 | . | . | .
Clc1cccc(-c2nnc(SC/C=C/c3ccccc3)n2Cc2ccco2)c1 | 45* | i | 2 | -3 | 10 | 35 | -1 | 4
O=C(/C=C/c1ccccc1)N1CCN(c2c(Cl)cccc2[N+](=O)[O-])CC1 | 95* | i | 1 | 17 | -12 | 91* | 2 | 2
COc1ccc2cc(OCC(=O)NNC(=O)Nc3ccc(C(C)=O)cc3)ccc2c1 | 3 | i | -1 | 2 | 1 | . | . | .
Cc1ccc(CNC(=O)c2ccc(-n3cccc3)cc2)cc1 | 47* | i | 1 | 6 | 1 | 3 | -1 | -11
SMILES | EBI2 block | Myeloid diff MLP | MC4R ag barr | MC4R antag cAMP | Granule exo inh | EBI2 antag conf | EBI2 ag | bGal counter
COc1ccc(CCNC(=S)N2CCN(S(=O)(=O)c3ccc(C)cc3)CC2)cc1 | 52* | i | -1 | 3 | -2 | 43 | 1 | 0
CCOc1ccc(NS(=O)(=O)c2cccs2)cc1S(=O)(=O)N1CCCC1 | -1 | i | -2 | 16 | 1 | . | . | .
Cc1ccc(/C=C/C(=O)NCc2cccs2)cc1 | 53* | i | 0 | -2 | 4 | 44 | 2 | 1
Cc1nnc(NC(=O)CSc2nnc(CC(=O)Nc3ccccc3F)n2C)s1 | -13 | i | -1 | 1 | -8 | . | . | .
COC(=O)c1cccc(Nc2nc(-c3cccnc3)nc3ccccc23)c1 | -7 | i | -1 | 9 | 32 | . | . | .
CN1CCN(c2nc(-c3ccccc3)c3cc(Cl)ccc3n2)CC1 | -7 | i | -1 | 9 | 2 | . | . | .
O=c1oc(-c2ccccc2)nc2c1cnn2-c1ccccc1 | 9 | i | 1 | 5 | 6 | . | . | .
O=C(COc1ccc(Cl)cc1)N1CCN(C(=O)c2ccccc2F)CC1 | 82* | i | 0 | 7 | -9 | 50 | 2 | 6
O=c1c(/C=N/Nc2ccccc2)c(Sc2nnnn2-c2ccccc2)nc2ccccn12 | 5 | i | -2 | -1 | 2 | . | . | .
O=C(O)C(Cc1c[nH]c2ccccc12)NS(=O)(=O)c1ccc(F)cc1 (stereo not given) | -10 | i | -1 | 6 | -6 | . | . | .
Cc1ccc(S(=O)(=O)N(CC(=O)Nc2cccc(C)c2C)C(=O)N2CCN(C)CC2)cc1 | 7 | i | -4 | 2 | -4 | . | . | .
COC(=O)CSc1cc(SCC(=O)OC)c(C#N)c(SCC(=O)OC)c1 | 7 | i | -1 | 14 | 0 | . | . | .
CC12CCC(C(=O)N(c3nccs3)C1=O)C2(C)C (stereo not given) | -13 | i | -2 | 2 | -2 | . | . | .
CC(C)Cn1c(SC(C)C(=O)Nc2ccc3c(c2)OCCO3)nc2ccccc2c1=O (stereo not given) | -3 | i | -2 | 7 | 2 | . | . | .
COc1cc(C2N(c3ccccc3)CCN2c2ccccc2)ccc1OC(C)=O | 5 | i | -2 | 9 | -6 | . | . | .
CCN(CC)c1ccc(NC(=O)/C=C\c2ccccc2Cl)cc1 | 49* | i | 3 | -4 | 25 | 47 | 1 | 12
